SMILES strings stand for the structures. Where only a bound is given, the exact number is not on record here.

Test [1] concerns the target Bone morphogenetic protein receptor type-1A (Homo sapiens) (UniProt P36894). The test can be described thus: Binding affinity to BMPR1A (unknown origin) assessed as change in melting temperature at 10 uM incubated for 10 mins using SYPRO orange dye by RT-PCR-based fluorescence assay. Summed up: (§1)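 Recombinant kinase domain at 2 μM in 10 mM HEPES pH 7.5, 500 mM NaCl, mixed with 10 μM inhibitor for 10 min at room temperature; SYPRO orange added at 1:1000; temperature-dependent unfolding fluorescence read on a real-time PCR instrument; Tm shift derived by a previously described method.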

Test [2] has as its target Serine/threonine-protein kinase pim-3 (Homo sapiens) (UniProt Q86V86). Put plainly: Binding affinity to PIM3 (unknown origin) assessed as change in melting temperature at 10 uM incubated for 10 mins using SYPRO orange dye by RT-PCR-based fluorescence assay. The essentials: as §1
In test [3] the target is Tyrosine-protein kinase JAK1 (Homo sapiens) (UniProt P23458). Put plainly: Binding affinity to JAK1 (unknown origin) assessed as change in melting temperature at 10 uM incubated for 10 mins using SYPRO orange dye by RT-PCR-based fluorescence assay. The essentials:
as §1

For test [4], the target named is Activin receptor type-2A (Homo sapiens) (UniProt P27037). The test can be described thus: Binding affinity to ACTR2 (unknown origin) assessed as change in melting temperature at 10 uM incubated for 10 mins using SYPRO orange dye by RT-PCR-based fluorescence assay.
Test [5] has as its target Activin receptor type-1 (Homo sapiens) (UniProt Q04771). Put plainly: Binding affinity to ACVR1 (unknown origin) assessed as change in melting temperature at 10 uM incubated for 10 mins using SYPRO orange dye by RT-PCR-based fluorescence assay. The essentials: as §1
Test [6] deals with BMP-2-inducible protein kinase (Homo sapiens) (UniProt Q9NSY1). Put plainly: Binding affinity to BIKE (unknown origin) assessed as change in melting temperature at 10 uM incubated for 10 mins using SYPRO orange dye by RT-PCR-based fluorescence assay. Summed up:
as §1

In test [7] the target is Dual specificity protein kinase CLK1 (Homo sapiens, UniProt P49759). The settings on record: dose 10.0 µM, time 10.0 min.
For test [8], the target named is T1, Dual specificity tyrosine-phosphorylation-regulated kinase 2 (Homo sapiens) (UniProt Q92630).
T1 sequence (whole entry): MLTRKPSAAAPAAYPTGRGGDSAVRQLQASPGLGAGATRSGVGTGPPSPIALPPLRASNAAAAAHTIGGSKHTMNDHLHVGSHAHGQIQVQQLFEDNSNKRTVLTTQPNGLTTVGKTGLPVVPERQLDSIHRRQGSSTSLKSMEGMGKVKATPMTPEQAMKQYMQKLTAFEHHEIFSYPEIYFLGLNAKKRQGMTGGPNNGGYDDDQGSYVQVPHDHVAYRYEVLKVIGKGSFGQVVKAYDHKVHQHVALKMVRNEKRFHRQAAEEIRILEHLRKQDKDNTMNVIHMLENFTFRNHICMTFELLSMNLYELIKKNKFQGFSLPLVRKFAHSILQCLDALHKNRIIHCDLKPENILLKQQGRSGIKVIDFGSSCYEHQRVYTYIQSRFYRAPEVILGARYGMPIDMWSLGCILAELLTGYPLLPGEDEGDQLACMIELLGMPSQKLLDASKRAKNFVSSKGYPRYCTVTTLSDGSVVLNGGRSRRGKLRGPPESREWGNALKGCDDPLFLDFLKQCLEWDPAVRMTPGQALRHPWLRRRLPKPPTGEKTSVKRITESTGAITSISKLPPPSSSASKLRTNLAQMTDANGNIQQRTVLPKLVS
The test can be described thus: Binding affinity to DYRK2 (unknown origin) assessed as change in melting temperature at 10 uM incubated for 10 mins using SYPRO orange dye by RT-PCR-based fluorescence assay. The essentials: as §1

Test [9] deals with Cyclin-G-associated kinase (Homo sapiens) (UniProt O14976). Put plainly: Binding affinity to GAK (unknown origin) assessed as change in melting temperature at 10 uM incubated for 10 mins using SYPRO orange dye by RT-PCR-based fluorescence assay. The essentials: as §1

Take `CC(=O)c1cccc(-c2cnc3ccc(NCC4CC4)nn23)c1`: the ΔTm in test [1], in test [2], in [3], in test [4], in [5] and in test [6] was over 6 °C in each case. The ΔTm in [7] was over 4 °C; in [8], over 4 °C; in [9], over 6 °C.
